The term EC50 denotes the concentration giving half of the maximal effect. The CC50 is the concentration that lowers cell viability or growth by half.

The text below walks through data of ChEMBL document CHEMBL1955737, “Diarylpyrimidine-dihydrobenzyloxopyrimidine hybrids: new, wide-spectrum anti-HIV-1 agents active at (sub)-nanomolar level” (J Med Chem, 2011).

Data set [1] concerns Human immunodeficiency virus 1. Kind of data set: Resistance ratio of EC50 for HIV 1 harboring reverse transcriptase Y181C mutant infected in human MT4 cells to EC50 for wild type HIV 1 NL4-3 infected in human MT4 cells. The data set is classed as functional. The procedure, abridged: (§1)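 Fold change is the EC50 against the mutant strain (K103N, Y181C, Y188L or IRLL98) divided by the EC50 against wild-type NL4-3. Both EC50s come from MT-4 cells infected in the presence of a range of drug concentrations, with MTT viability read at day 5. Values are means of at least two experiments.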

Data set [2] deals with Human immunodeficiency virus type 1 reverse transcriptase (Human immunodeficiency virus 1), Q72547 [K103N].
The subject of data set [3] is Human immunodeficiency virus 1. The data set is described as follows: Antiviral activity against HIV 1 harboring reverse transcriptase Y188L mutant infected in human MT4 cells assessed as inhibition of virus-induced cytopathic effect after 5 days by MTT assay. Format: functional, organism-based. The conditions noted are these: Human immunodeficiency virus 1, MT4, 120 h. A general note: Damage to the host cells serves as the signal in cytopathic effect assays.

Data set [4] can be described thus: Cytotoxicity against human MT4 cells assessed as cell viability by MTT assay. The data set is classed as cell-based. In general terms: Formazan colour is commonly taken as a measure of viable cells.
Data set [5] in a line: Selectivity index, ratio of CC50 for human MT4 cells to EC50 for HIV 1 NL4-3. Format: toxicity, cell-based. The conditions noted are these: read-out: Ratio CC50/EC50. The procedure, abridged:
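CC50 from mock-infected MT-4 cells and EC50 against HIV-1 NL4-3 in infected MT-4 cells, both by day-5 MTT viability read-out; index computed as CC50/EC50(NL4-3); means of at least two experiments.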

The subject of data set [6] is Human immunodeficiency virus type 1 reverse transcriptase (Human immunodeficiency virus 1), Q72547 [L100I].
Data set [7] deals with Human immunodeficiency virus 1. The data set is described as follows: Resistance ratio of EC50 for HIV 1 harboring reverse transcriptase K103N mutant infected in human MT4 cells to EC50 for wild type HIV 1 NL4-3 infected in human MT4 cells. Format: functional. The procedure, abridged:
as §1

The test system of data set [8] is Human immunodeficiency virus 1. Kind of data set: Antiviral activity against HIV 1 harboring reverse transcriptase Y181C mutant infected in human MT4 cells assessed as inhibition of virus-induced cytopathic effect after 5 days by MTT assay. The conditions noted are these: Human immunodeficiency virus 1, MT4, 120 h. The data set is classed as functional, organism-based. In a few lines: (§2)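 MT-4 cells (NIH AIDS Reagent Program) infected with the mutant HIV-1 strain in the presence of a range of drug concentrations. Mutant strains were from the MRC Centralised Facility for AIDS Reagents; IRLL98 carries K101Q, Y181C and G190A. Viable cells were counted by MTT colorimetry at day 5 post-infection. […] Values are means of at least two experiments.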

Data set [9] relates to Human immunodeficiency virus 1. The data set is described as follows: Ratio of ID50 for HIV 1 reverse transcriptase Y181I mutant to ID50 for wild type HIV 1 NL4-3 reverse transcriptase. In a few lines:
(§3)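 Recombinant HIV-1 RT (wild type or K103N, L100I, Y181I or Y188L), purified to >95%, at 2-4 nM. RNA-dependent DNA polymerase assay with 0.5 μg poly(rA)/oligo(dT) 10:1 (0.3 μM 3'-OH ends) and 10 μM [3H]dTTP in 8% final DMSO. Initial velocities were taken from aliquots sampled every 2 min. […] The ratio is mutant ID50 over wild-type ID50. Means of at least three experiments.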

Data set [10] has as its system Human immunodeficiency virus type 1 reverse transcriptase (Human immunodeficiency virus 1), Q72547 [Y181I].
Data set [11] has as its system Human immunodeficiency virus 1. The data set is described as follows: Ratio of ID50 for HIV 1 reverse transcriptase L100I mutant to ID50 for wild type HIV 1 NL4-3 reverse transcriptase. In a few lines:
as §3

A further data set concerns MT4. The data set is described as follows: Ratio of MC1220 CC50 to compound CC50 for human MT4 cells. Format: ADME, cell-based.
For data set [12], the system named is Human immunodeficiency virus 1. The data set is described as follows: Antiviral activity against HIV 1 harboring reverse transcriptase K103N mutant infected in human MT4 cells assessed as inhibition of virus-induced cytopathic effect after 5 days by MTT assay. The data set is classed as functional, organism-based. The conditions noted are these: Human immunodeficiency virus 1, MT4, 120 h.

The test system of data set [13] is Human immunodeficiency virus 1. The data set is described as follows: Ratio of efavirenz EC50 to compound EC50 for wild type HIV 1 NL4-3 infected in human MT4 cells. The data set is classed as functional.
Data set [14] addresses Human immunodeficiency virus type 1 reverse transcriptase (Human immunodeficiency virus 1) (UniProt Q72547).
The test system of data set [15] is Human immunodeficiency virus 1. Kind of data set: Ratio of ID50 for HIV 1 reverse transcriptase K103N mutant to ID50 for wild type HIV 1 NL4-3 reverse transcriptase. In a few lines: as §3
Data set [16] relates to Human immunodeficiency virus 1. The data set is described as follows: Ratio of ID50 for HIV 1 reverse transcriptase Y188L mutant to ID50 for wild type HIV 1 NL4-3 reverse transcriptase. In a few lines: as §3
In data set [17] the test system is Human immunodeficiency virus 1. Kind of data set: Antiviral activity against wild type HIV 1 NL4-3 infected in human MT4 cells assessed as inhibition of virus-induced cytopathic effect after 5 days by MTT assay. The conditions noted are these: Human immunodeficiency virus 1, NL4-3, MT4, 120 h. Format: functional, organism-based.
Data set [18] relates to Human immunodeficiency virus 1. The data set is described as follows: Resistance ratio of EC50 for HIV 1 harboring reverse transcriptase Y188L mutant infected in human MT4 cells to EC50 for wild type HIV 1 NL4-3 infected in human MT4 cells. Format: functional. The procedure, abridged:
as §1

Data set [19] in a line: Ratio of TMC120 CC50 to compound CC50 for human MT4 cells. Format: ADME, cell-based.
Data set [20] deals with Human immunodeficiency virus 1. Kind of data set: Antiviral activity against multidrug-resistant HIV 1 IRLL98 harboring reverse transcriptase K101Q/Y181C/G190a mutant infected in human MT4 cells assessed as virus-induced cytopathic effect after 5 days by MTT assay. The data set is classed as functional, organism-based. The conditions noted are these: Human immunodeficiency virus 1, IRLL98, MT4, 120 h. In a few lines:
as §2

Molecules are shown by their SMILES.

For the compound `CC(c1cc(N)nc(Nc2ccc(C#N)cc2)n1)c1c(F)cccc1F` (centres undefined), the “Ratio EC50” value in [1] is on record as 149; in data set [7], 27; in data set [13], over 10; in data set [18], 222. Also, the ID50 in data set [2] came to 109 nM; in data set [6], 765 nM; in data set [10], 11100 nM; in [14], 11 nM. For the same compound, the concentration for a half-maximal effect (EC50) in [3] is 66.6 nM; in data set [8], 44.7 nM; in [12] it was 8.2 nM; in data set [17], 0.3 nM. Besides, the CC50 in data set [4] is 46100 nM. Further, the selectivity ratio in [5] is 154000; in data set [19], over 10. Moreover, the Ratio in data set [9] came out at 1010; in data set [11], 69; with MT4 it was 2.5; in data set [15], 10; in data set [16], 147.
`N#Cc1ccc(Nc2nc(N)cc(Cc3c(F)cccc3F)n2)cc1`: the “Ratio EC50” value in data set [1] is recorded as 238; in data set [7] it was 47; in data set [13], over 10; in data set [18] it was 361. For the same compound, the ID50 in [2] was found to be 169 nM; in data set [6], 1510 nM; in data set [10], 17300 nM; in data set [14], 11 nM. Besides, the EC50 in [3] was 108 nM; in data set [8], 71.4 nM; in [12], 14.2 nM; in [17] it was 0.3 nM. In addition, in data set [4], the half-maximal cytotoxic concentration (CC50) is 44600 nM. Moreover, the selectivity ratio is 149000 in data set [5] and over 10 in data set [19]. Further, the Ratio in [9] is 1570; in data set [11] it was 137; in the data set on MT4 it was 2.5; in [15], 15; in [16], 280.
As to `Cc1c(N)nc(Nc2ccc(C#N)cc2)nc1Cc1c(F)cccc1F`, the “Ratio EC50” value in data set [1] was 352; in data set [7], 41; in data set [13], over 10; in data set [18] it was 756. Also, the ID50 stood at 90 nM in data set [2], 603 nM in data set [6], 22100 nM in data set [10] and 11 nM in data set [14]. For the same compound, the EC50 in data set [3] came out at 151 nM; in data set [8], 70.3 nM; in data set [12] it was 8.2 nM; in [17], 0.2 nM. Further, the CC50 in data set [4] came to 45900 nM. Also, the selectivity ratio in data set [5] is 230000; in data set [19], over 10. The Ratio in [9] is 2010; in data set [11], 55; in the data set with MT4 it was 2.5; in data set [15], 8; in data set [16], 315.
Turning to `Cc1ccnc2c1NC(=O)c1cccnc1N2C1CC1` [NEVIRAPINE], the half-maximal effective concentration (EC50) was over 18800 nM in [20], over 7510 nM in data set [3], over 7510 nM in [8] and 6120 nM in [12]. In data set [4], the CC50 worked out at 7510 nM. Further, the ID50 in data set [10] worked out at 35000 nM.
As for `Cc1cc(C)c(Nc2ccnc(Nc3ccc(C#N)cc3)n2)c(C)c1` [DAPIVIRINE], the ID50 was 100 nM in data set [2], over 1000 nM in data set [10] and 7 nM in data set [14]. In addition, the EC50 turned out to be 0.3 nM in data set [20], 1.2 nM in [8], 1.2 nM in [12] and 0.03 nM in [17]. Further, the half-maximal cytotoxic concentration (CC50) in data set [4] amounted to 3040 nM.
Turning to `Cc1c(C(C)c2c(F)cccc2F)nc(N(C)C)[nH]c1=O` (centres undefined), the ID50 worked out at 500 nM in data set [2], 1000 nM in data set [6], 4000 nM in [10] and 100 nM in data set [14]. The EC50 in [20] was determined as 205 nM. In addition, the half-maximal cytotoxic concentration (CC50) in [4] was over 17000 nM. For the same compound, the Ratio came to 40 in data set [9], 10 in data set [11], 5 in [15] and 5 in [16].
